Source: PubChem BioAssay (Broad Institute)
esBAF inh = blocks esBAF chromatin remodeling in mouse ES cells; actives 2% (n = 350,000); reporter increase, % at 12.5 µM; Bmi1-luciferase knock-in reporter, 24 h; 100% = twice the neutral-well signal; in the data active = activation above about 40%; inconclusive = no clear call, values can overlap the other calls;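 note: 0% = median of the plate's neutral control wells and 100% = double that signal; a rise in the Bmi1 reporter signal indicates esBAF inhibition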
Xi reactivation = X-chromosome reactivation activator | actives 0.055% (n = 360,000) | AID 743238 | XiGFP mouse fibroblasts, % GFP-positive cells imaging, 3 d; cells co-treated with 5-aza-dC sensitizer; scaled so ellipticine positive control = 100% | activation, % at 7.58 µM;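 active = mean normalized replicate activation at least 10% and every replicate at or above 10%; inconclusive = only one of the two criteria met; inactive = mean below 10% and not all replicates reach 10%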;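 note: 0% = median of on-plate neutral control wells and 100% = ellipticine 6 µM median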
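Material: XiGFP fibroblasts, SV40-immortalized. Buffer or medium: DMEM plus 5-aza-dC sensitizer. Compound: single concentration per compound, delivered by pin transfer. Times: 3 days compound exposure. Controls: ellipticine 6 µM.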
MITF act = increases MITF-driven TRPM1 promoter luciferase signal; SK-MEL-5 TRPM1-promoter luciferase, 24 h; % of positive control, neutral wells = 0; activation, % at 12.5 µM; actives 0.75% (n = 300,000);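 active = mean activation of at least 80% with every replicate also reaching 80%; inconclusive = mean reaches 80% but some replicate falls short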;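 note: 0% = neutral control wells and 100% = parthenolide positive control wells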
Casp6 inh = caspase-6 (human) enzyme inhibition. AID 686996. inhibition, % at 12.5 µM. actives 0.53% (n = 350,000). purified caspase-6, Z-VEID-R110 cleavage fluorescence;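 active = mean inhibition across replicates at least about 35%, with every replicate also reaching that limit, limit read from the data; inconclusive = only one of the two criteria met; inactive = neither criterion met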;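 note: 0% = median of neutral control wells and 100% = no fluorescence left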
Wnt bcat act = activates Wnt/beta-catenin signaling in a reporter cell assay | activation, % at 9.35 µM | actives 1.2% (n = 300,000) | activator, plate reader; in the data active = activation above about 30%, passing the limit was not always enough; inconclusive = no clear call, values can overlap the other calls;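 note: 0% = neutral control wells and 100% = positive control wells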
NSD2 inh = blocks human histone methyltransferase NSD2 | O96028 | NSD2 peptide methylation, AlphaScreen, 120 min | inhibition, % at 12.5 µM | actives 0.54% (n = 310,000) | AID 743445; in the data active = inhibition above about 50%
Target sequence (O96028 whole entry, looked up): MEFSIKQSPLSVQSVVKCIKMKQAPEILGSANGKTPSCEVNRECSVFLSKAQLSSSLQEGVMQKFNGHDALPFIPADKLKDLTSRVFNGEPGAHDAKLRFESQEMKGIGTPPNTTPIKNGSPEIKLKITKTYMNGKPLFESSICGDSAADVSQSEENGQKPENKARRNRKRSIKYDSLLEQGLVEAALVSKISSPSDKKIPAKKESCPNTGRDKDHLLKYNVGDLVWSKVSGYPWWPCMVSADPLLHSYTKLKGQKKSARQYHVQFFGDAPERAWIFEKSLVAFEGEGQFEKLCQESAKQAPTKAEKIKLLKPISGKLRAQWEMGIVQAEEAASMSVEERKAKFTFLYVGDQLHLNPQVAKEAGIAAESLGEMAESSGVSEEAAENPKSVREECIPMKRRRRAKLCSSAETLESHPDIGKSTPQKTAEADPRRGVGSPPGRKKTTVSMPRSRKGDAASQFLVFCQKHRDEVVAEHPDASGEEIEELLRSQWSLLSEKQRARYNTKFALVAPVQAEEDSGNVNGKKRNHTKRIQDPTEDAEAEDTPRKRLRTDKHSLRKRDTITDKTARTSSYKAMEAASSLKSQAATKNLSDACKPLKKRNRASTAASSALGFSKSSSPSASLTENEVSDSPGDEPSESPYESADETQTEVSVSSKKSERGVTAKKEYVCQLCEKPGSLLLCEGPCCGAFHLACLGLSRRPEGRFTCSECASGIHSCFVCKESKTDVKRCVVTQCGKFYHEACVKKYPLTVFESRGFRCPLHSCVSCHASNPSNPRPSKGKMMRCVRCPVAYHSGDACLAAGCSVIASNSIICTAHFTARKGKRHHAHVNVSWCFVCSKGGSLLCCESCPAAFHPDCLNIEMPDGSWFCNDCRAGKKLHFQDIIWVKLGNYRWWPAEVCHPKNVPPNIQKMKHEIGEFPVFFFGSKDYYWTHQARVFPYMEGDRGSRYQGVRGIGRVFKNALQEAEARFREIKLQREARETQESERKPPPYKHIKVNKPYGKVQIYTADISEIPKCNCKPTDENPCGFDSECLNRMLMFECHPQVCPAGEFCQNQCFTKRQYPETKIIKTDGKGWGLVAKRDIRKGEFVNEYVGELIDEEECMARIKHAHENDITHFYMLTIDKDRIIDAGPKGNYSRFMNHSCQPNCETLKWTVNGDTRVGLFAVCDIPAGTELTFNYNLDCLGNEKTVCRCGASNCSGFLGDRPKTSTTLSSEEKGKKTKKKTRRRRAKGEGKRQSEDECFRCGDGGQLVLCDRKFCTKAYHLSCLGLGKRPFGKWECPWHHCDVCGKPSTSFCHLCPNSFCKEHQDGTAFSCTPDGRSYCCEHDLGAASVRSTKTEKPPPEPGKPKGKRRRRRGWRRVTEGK
* marks the source's active call; other numbers are inactive results; ? = inconclusive; / = not tested or not shown. Most compounds without a hit are left out; they make up all but 3% or so of the library.

SMILES	esBAF inh	Xi reactivation	MITF act	Casp6 inh	Wnt bcat act	NSD2 inh
CC(C)(O)c1cn([C@@H]2C[C@@H]3O[C@H](CO)CC[C@@H]3O[C@@H]2CCc2ccc(-c3cccnc3)cc2)nn1	/	/	/	-3.9	/	/
O=C(Nc1cccc(F)c1)N1C[C@H]2[C@@H](c3ccccc31)[C@@H](CO)N2C(=O)c1ccccn1	10.3	0.4	/	/	/	/
Cn1c(C(=O)NCCC2=CCCCC2)cc2c(=O)n3ccccc3nc21	44.1*	/	64.8	/	/	/
O=C(Nc1ccc(NC(=O)c2ccco2)nc1)c1cccc(F)c1	11.3	0.1	67.0	-0.5	31.2*	-1.8
C[C@H]1CN([C@@H](C)CO)S(=O)(=O)c2ccc(-c3cccc(C#N)c3)cc2O[C@H]1CN(C)C(=O)c1ccc(F)cc1	2.3	-0.9	/	-1.7	/	/
O=C(C[C@H]1CC[C@@H]2[C@H](COC[C@@H](O)CN2Cc2cc(F)cc(F)c2)O1)NC1CCCC1	1.4	0.2	/	-0.7	/	/
COC(=O)c1ccc(COC(=O)c2ccc(N(C)C)cc2)cc1	-7.7	/	32.3	/	/	-7.8
O=c1cc(-c2c(F)c(F)c(F)c(F)c2F)oc2ccccc12	-8.1	/	-31.3	0.0	1.8	5.6
COc1ccc(Nc2nc(N)nc(CSc3nnc(N)s3)n2)cc1	10.2	/	/	/	/	-0.9
Cn1c(SCc2c(F)cccc2Cl)nnc1-c1cccs1	65.3*	/	/	/	/	-2.8
CCCC#Cc1cnc2c(c1)C(=O)N([C@H](C)CO)C[C@H](C)[C@@H](CN(C)Cc1ccncc1)O2	2.3	-0.4	/	-2.4	/	/
COC(=O)c1sccc1NC(=O)c1ccc(C)s1	12.5	/	/	/	34.3*	5.1
O=C(CS(=O)(=O)c1ccccc1)Nc1nc2ccccc2s1	40.9*	0.3	3.9	-1.5	10.9	0.9
O=C(/C=C(\Nc1cccc(Cl)c1F)c1ccccc1)c1ccccc1	/	0.2	/	2.9	46.8*	0.7
CCCN1C[C@@H](C)[C@H](OC)CN(C)C(=O)c2cc(NC(=O)NC3CCCC3)ccc2OC[C@@H]1C	/	0.0	/	/	/	/
Cc1ccc2nc(-c3ccc(NC(=O)CSc4nccc(=O)[nH]4)cc3)sc2c1	/	0.2	39.0	2.5	/	-7.3
O=C1c2ccccc2NC(c2ccc(-c3cccc(F)c3)o2)N1O (stereo not drawn)	84.4*	0.0	?	2.4	45.7*	/
CC(OC(=O)c1cc(O)c2ccccc2c1O)C(=O)Nc1ccc(C(N)=O)cc1 (stereo not drawn)	8.0	0.0	-30.5	82.5*	1.9	/
CC1(C)CN(c2ccc(CC#N)cc2)C1=O	/	0.0	0.9	/	-0.5	0.3
CCOC(=O)C1=c2/c(=C/c3ccncc3)c(N)c(C(=O)OC)n2C(=O)C(c2ccncc2)S1 (stereo not drawn)	-5.3	115.8*	-0.9	2.1	-0.3	/
CS(=O)(=O)N1CC2(C1)[C@@H](c1ccccc1)[C@@H](CO)N2CCC(F)(F)F	/	0.0	/	0.1	/	/
Nc1ccc2c(c1)C(=O)c1ccccc1C2=O	69.2*	0.0	103.8*	1.5	40.1*	3.0
CC(C)(C)[S@](=O)N1Cc2cc(C(=O)NCc3ccncc3)nc(-c3cccc(-c4ccc(C#N)cc4)c3)c2[C@@H]1CCO	-2.8	0.1	/	-2.2	/	/
COC(=O)CSc1nc2ccccc2c(=O)n1C	-0.6	/	2.6	/	41.7*	-11.4
Cn1c(=O)c2[nH]c(-c3ccc(S(=O)(=O)O)cc3)nc2n(C)c1=O	-2.9	23.2*	10.6	-2.5	14.3	/
SMILES	esBAF inh	Xi reactivation	MITF act	Casp6 inh	Wnt bcat act	NSD2 inh
CCc1c(C)c2cc(Cl)c(O)c(CN(C)C)c2oc1=O	-3.6	/	-2.2	7.9	-2.3	0.4
C=CCNc1nc(-c2ccc(Cl)cc2)cs1	/	/	134.2*	/	/	-0.5
O=C(O)CSc1ncnc2c1oc1ccccc12	-9.5	/	-1.7	/	-0.2	-2.3
CCCOc1ccc(C(=O)Nc2ccccc2[N+](=O)[O-])cc1	63.8*	/	58.1	/	/	-4.0
CC(=O)Nc1ccccc1Sc1ccccc1	-1.9	/	3.1	2.1	-1.4	-1.2
O=C(Nc1ccc(-c2nc3ccccc3s2)cc1)c1cc(-n2cnnc2)ccc1Cl	59.8*	/	-48.7	1.0	4.1	0.5
Cc1ccc(-c2cnc3c(c2)C(=O)N([C@H](C)CO)C[C@@H](C)[C@H](CN(C)C(=O)CN(C)C)O3)cc1	2.9	-0.3	/	/	/	/
Fc1cccc(NCc2cn3ccccc3n2)c1	60.3*	/	/	/	/	2.2
CN(C)C=Nc1ccc2nc3c(cc2c1)[nH]c1ccccc13	2.5	0.0	68.1	-79.7	39.1*	-5.9
COc1ccc2cc3cc(C(=O)N4CCCC(C)C4)oc3nc2c1 (stereo not drawn)	15.9	0.2	48.1	4.3	32.3*	/
Cc1noc(C(=O)Nc2cccc(Cl)c2)c1Cl	55.8*	0.0	57.3	1.4	4.3	-1.8
Cc1ccc(C(=O)C(C)OC(=O)C2=COCCO2)cc1C (stereo not drawn)	-6.1	/	-4.8	/	/	-0.8
N#CC(=C1CCCC1)c1nc(-c2ccccc2)cs1	/	/	120.6*	/	/	-3.5
CCCn1cnc2c(cnn2-c2ccc(F)cc2)c1=O	52.4*	/	38.1	/	/	-3.2
C#CCN1C(=O)S/C(=C\c2ccc(N3CCOCC3)cc2C)C1=O	/	0.0	72.5	/	56.3*	0.0
COc1ccc2c3c(n(C)c2c1)[C@H](CO)N(C(=O)C1CCCC1)CC31CCN(Cc2cccc(F)c2)CC1	/	0.8	/	-2.2	/	/
Cc1ccc(-c2c(C)sc(=NC(=O)c3ccco3)n2C)cc1	56.8*	/	100.2*	/	/	0.6
COc1ccc(S(=O)(=O)Nc2ccc3c(c2)CC(=O)N([C@H](C)CO)C[C@@H](C)[C@@H](CN(C)Cc2ccc(C(=O)O)cc2)O3)cc1	-5.9	0.2	/	-2.0	/	/
COc1ccc(C(=O)Nc2nnc(-c3ccc(F)cc3)s2)c(OC)c1	4.1	0.0	-0.9	0.4	-1.9	-2.1
O=C1C(Cl)=C(Nc2ccccc2O)C(=O)N1c1ccccc1	7.2	/	/	/	55.2*	-1.3
C[C@@H]1CCCCO[C@@H](CN(C)C(=O)CCCN(C)C)[C@H](C)CN([C@H](C)CO)C(=O)c2cc(NC(=O)C3CCCCC3)ccc2O1	0.3	-1.3	/	0.2	/	/
C[C@@H]1CN([C@H](C)CO)C(=O)Cc2cc(NC(=O)NC3CCCCC3)ccc2O[C@H]1CN(C)Cc1ccc(C(F)(F)F)cc1	10.0	0.4	/	-0.1	/	/
COC(=O)c1ccc2c(=O)n(CC3CCCO3)c(SCC(=O)Nc3ccccc3OC)nc2c1 (stereo not drawn)	15.6	/	/	/	-3.8	1.3
C[C@H]1CN([C@@H](C)CO)C(=O)c2cc(NS(C)(=O)=O)ccc2O[C@H]1CN(C)CC1CC1	0.0	0.3	/	-1.1	/	/
O=C(COC(=O)c1cccc(-n2cnnn2)c1)c1ccc(Br)cc1	48.8*	0.3	21.8	1.9	23.2	-1.6
CCCC(=O)Nc1cccc(-c2nc3ccccc3o2)c1	28.4	/	39.5	/	/	-2.3
O=C(/C=C/c1cccs1)Nc1cccnc1	/	0.0	91.9*	-0.1	12.0	2.7
Oc1[nH]c2ccccc2c1C=Nc1ccc2c(c1)OCO2	57.0*	/	?	/	38.8*	4.2
